Calls of active or inactive are those of the source. Unless noted, no stated cut-off is given here; in the data, active means inhibition above about 31%; inactive means the rest.
How the values were obtained:
[1] = HUVEC growth inhibition – cell-based, human, primary screen (AID 575;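 active means viability at or below 30% in both replicate assays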;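 further: 100% = median of untreated cell wells with 0.1% DMSO on each plate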); settings: HUVEC proliferation, CellTiter-Glo luminescence, 72 h; at 10 µM; stronger effect = lower value
Procedure, shortened: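 material = primary HUVEC, no more than 12 passages | input = 1250 cells per well | controls = vehicle and MePR control wells | measured by = CTG luminescence | times = 72 h compound incubation | format = collagen-coated 384-well format | read-out = % viability vs DMSO wells | doses = single 10 µM dose, 0.1% DMSO, from 5x medium stock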

[2] = H69AR cell proliferation blockers – human, duplicate replicates, primary screen (AID 580;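 active means viability at or under a set limit in both replicates, limit being median viability minus 3 SD, cut at about 48% in these data, passing the limit was not always enough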;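 further: 100% = mean luminescence of untreated wells and 0% = no signal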); settings: H69AR lung tumor cells viability, ATP luminescence, 72 h; at 10 µM; stronger effect = lower value
[3] = MRP1 drug-resistance reversers in H69AR cells – cell-based, doxorubicin co-treatment, pilot screen (AID 601;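 active means viability loss from added drug above about 55%, and viability with drug at most 40%, in both replicates, limit read from the data, passing the limit was not always enough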); settings: CellTiter-Glo, 72 h, at 10 µM; for differential viability (reversal): stronger effect = higher value
[4] = yeast transport mutant growth inhibition pilot in 384-well plates, post-Golgi transport modulator project (AID 636); settings: absorbance 615 nm, about 18 h, stronger effect = higher value
[5] = growth suppression of yeast trafficking mutant, preliminary HTS, modulators of trafficking downstream of Golgi apparatus project, 1536-format plate, OD 615 nm (AID 637; in the data active means inhibition above about 30%); settings: yeast transport mutant growth, absorbance 615 nm, 18 h; stronger effect = higher value
[6] = H69AR cells + 2 uM doxorubicin, measured here: viability with 2 uM doxorubicin, stronger effect = lower value
[7] = H69AR cells, compound alone cytotoxicity

Row | SMILES | viability [1] | viability [2] | differential viability (reversal) ([3]; H69AR cells + 2 uM doxorubicin) | viability [3, 6] [%] | viability [3, 7] [%] | inhibition [4] | inhibition [5]
1 | CCOC(=O)C1CCCN(C(=O)CNS(=O)(=O)c2ccc(Br)s2)C1 (centres undefined) | 108% (inactive) | 95.7% (inactive) | 17.7% (inactive) | 78 | 95.7 | -6.71% (inactive) | 4.13% (inactive)
2 | O=C(Nc1nc(-c2ccc(S(=O)(=O)N3CCCCCC3)cc2)cs1)c1cccs1 | 73.6% (inactive) | 64.6% (inactive) | -4.63% (inactive) | 69.2 | 64.6 | -6.62% (inactive) | -3.81% (inactive)
3 | CCC1Cc2c(nc3c4c(nc(N5CCOCC5)c(C#N)c24)NC(C)=N3)O1 (centres undefined) | 94% (inactive) | 88.3% (inactive) | 6.83% (inactive) | 81.5 | 88.3 | -2.99% (inactive) | 4.76% (inactive)
4 | O=C(NCc1n[nH]c(=S)n1-c1ccc(F)cc1)c1ccco1 | 102% (inactive) | 96.2% (inactive) | 6.98% (inactive) | 89.2 | 96.2 | -0.53% (inactive) | -1.11% (inactive)
5 | N#Cc1nc(-c2ccccc2Cl)oc1N1CCOCC1 | 84.2% (inactive) | 86.8% (inactive) | 3.5% (inactive) | 83.3 | 86.8 | -3.47% (inactive) | 14.1% (inactive)
6 | COCCOC(=O)C1=C(C)NC(=O)CC1c1cc2c(cc1Br)OCO2 (centres undefined) | 89.4% (inactive) | 97.4% (inactive) | 25.1% (inactive) | 72.4 | 97.4 | -4.67% (inactive) | 2.86% (inactive)
7 | COc1ccccc1NC(=O)N1c2ccc(F)cc2CCC1C (centres undefined) | 83.3% (inactive) | 99% (inactive) | 15% (inactive) | 84 | 99 | -2.47% (inactive) | 3.02% (inactive)
8 | CCc1ccc(NC(=O)c2cc(-c3ccco3)on2)cc1 | 75.1% (inactive) | 91.3% (inactive) | -16.3% (inactive) | 108 | 91.3 | -1.45% (inactive) | -4.6% (inactive)
9 | O=C1CC(c2ccccc2)CC(O)=C1C=NCCCN1CCOCC1 (centres undefined) | 100% (inactive) | 100% (inactive) | 5.34% (inactive) | 95 | 100 | -1.05% (inactive) | -3.49% (inactive)
10 | COc1cccc(Nc2c(F)c(F)c(F)c(F)c2C(=O)O)c1 | 92.2% (inactive) | 99.7% (inactive) | 9.22% (inactive) | 90.5 | 99.7 | -5.84% (inactive) | -1.27% (inactive)
11 | CS(=O)(=O)N1CCN(C(=O)c2ccc(-c3ccccc3)cc2)CC1 | 96.7% (inactive) | 96.1% (inactive) | 10.2% (inactive) | 85.9 | 96.1 | -2.99% (inactive) | 8.25% (inactive)
12 | Cc1ccc(C(=O)CSc2nnc(CNc3ccc(C)cc3C)o2)cc1 | 81.7% (inactive) | 81.2% (inactive) | 0.795% (inactive) | 80.4 | 81.2 | -0.92% (inactive) | -10.5% (inactive)
13 | CCn1c(=N)n(CC(=O)C23CC4CC(CC(C4)C2)C3)c2ccccc21 | 4.87% (active) | 83.1% (inactive) | -0.145% (inactive) | 83.2 | 83.1 | -5.27% (inactive) | 15.3% (inactive)
14 | CCOC(=O)c1ccc(NS(=O)(=O)c2ccc(SC)cc2)cc1 | 99% (inactive) | 108% (inactive) | 10.8% (inactive) | 97.4 | 108 | -7.11% (inactive) | -3.81% (inactive)
15 | CS(=O)(=O)Nc1ccc(C(=O)NCc2ccc3c(c2)OCO3)cc1 | 92.2% (inactive) | 96.2% (inactive) | 0.675% (inactive) | 95.5 | 96.2 | -8.29% (inactive) | -1.9% (inactive)
16 | CC(=O)Nc1cccc(NC(=O)CSc2nnnn2C)c1 | 115% (inactive) | 106% (inactive) | 10.2% (inactive) | 95.9 | 106 | -5.39% (inactive) | 0.95% (inactive)
17 | Cc1cccnc1NC(=O)CCCN1C(=O)c2ccccc2C1=O | 114% (inactive) | 94.7% (inactive) | 4.67% (inactive) | 90 | 94.7 | -6.13% (inactive) | 3.97% (inactive)
18 | O=C(Cn1nnc2c(cnn2-c2ccc(F)cc2)c1=O)c1ccccc1F | 75.6% (inactive) | 81.2% (inactive) | 16.1% (inactive) | 65.1 | 81.2 | -3.64% (inactive) | -0.48% (inactive)
19 | CCCCn1c(NC(=O)CC)c(C#N)c2nc3ccccc3nc21 | 77.4% (inactive) | 81.9% (inactive) | 2.13% (inactive) | 79.8 | 81.9 | -6.67% (inactive) | -2.38% (inactive)
20 | Cc1cc(C(=O)Nc2cccc(O)c2)c(C)o1 | 87.1% (inactive) | 90% (inactive) | 3.61% (inactive) | 86.4 | 90 | -4.55% (inactive) | 3.17% (inactive)
21 | COc1ccccc1C1(CC(=O)N2CCOCC2)CCOC(C(C)C)C1 (centres undefined) | 72.7% (inactive) | 88.8% (inactive) | -2.17% (inactive) | 91 | 88.8 | -5.47% (inactive) | -6.03% (inactive)

Row | SMILES | viability [1] | viability [2] | differential viability (reversal) ([3]; H69AR cells + 2 uM doxorubicin) | viability [3, 6] [%] | viability [3, 7] [%] | inhibition [4] | inhibition [5]
22 | CCOC(=O)c1sc(NS(=O)(=O)c2ccc(NC(C)=O)cc2)nc1C | 112% (inactive) | 96% (inactive) | 7.92% (inactive) | 88.1 | 96 | -1.97% (inactive) | 2.22% (inactive)
23 | Cc1ccc(N2CCN(C(=O)c3ccccc3)CC2)c(C)c1 | 114% (inactive) | 91.1% (inactive) | 6.71% (inactive) | 84.4 | 91.1 | -7.33% (inactive) | 5.4% (inactive)
24 | O=C(Nc1ccc(Cl)cc1)N1CCSCC1 | 97.6% (inactive) | 107% (inactive) | 17% (inactive) | 89.6 | 107 | -1.45% (inactive) | -0.16% (inactive)
25 | COc1ccc(/C(O)=C2/C(=O)C(=O)N(Cc3cccnc3)C2c2ccncc2)cc1F (centres undefined) | 111% (inactive) | 97.4% (inactive) | 3.08% (inactive) | 94.3 | 97.4 | -6.62% (inactive) | 0.16% (inactive)
26 | CCc1c(C(=O)NCCc2ccc(OC)c(OC)c2)[nH]c(C)c1C(C)=O | 98.6% (inactive) | 87% (inactive) | 4.88% (inactive) | 82.1 | 87 | -5.2% (inactive) | 3.97% (inactive)
27 | Cc1ccc2[nH]c(=O)c(CN(CCc3ccccc3)Cc3nnnn3CC3CCCO3)cc2c1 (centres undefined) | 77.1% (inactive) | 78.5% (inactive) | 0.205% (inactive) | 78.3 | 78.5 | 1.45% (inactive) | -5.87% (inactive)
28 | Cc1ccc(-c2nc(-c3cccnc3)no2)c(C)c1 | 78.9% (inactive) | 90.1% (inactive) | -0.56% (inactive) | 90.7 | 90.1 | -6.49% (inactive) | -9.52% (inactive)
29 | CC(C(N)=O)N1C(=O)C2C3C=CC(C3)C2C1=O (centres undefined) | 85.1% (inactive) | 106% (inactive) | 10.4% (inactive) | 95.2 | 106 | -1.6% (inactive) | -2.22% (inactive)
30 | Cc1cnn(C(=S)NCc2ccco2)c1 | 70.2% (inactive) | 84.5% (inactive) | -5.57% (inactive) | 90.1 | 84.5 | 2.24% (inactive) | -4.92% (inactive)
31 | CC(C)C1N=C2c3ccccc3N=C(SCC(=O)NCCc3ccc(S(N)(=O)=O)cc3)N2C1=O (centres undefined) | 82.8% (inactive) | 86.7% (inactive) | 4.46% (inactive) | 82.3 | 86.7 | -2.47% (inactive) | 4.13% (inactive)
32 | CC1CCCCN1CCNS(=O)(=O)c1ccc2c(c1)oc(=O)n2C (centres undefined) | 87% (inactive) | 108% (inactive) | 7.79% (inactive) | 99.9 | 108 | -6.13% (inactive) | -1.11% (inactive)
33 | COc1cc(CN2CCC(C(=O)NC3CCCC3)CC2)ccc1O | 109% (inactive) | 94.7% (inactive) | 9.49% (inactive) | 85.2 | 94.7 | -4% (inactive) | 0.79% (inactive)
34 | CCCN(CCO)Cc1cccc(Br)c1 | 101% (inactive) | 99.1% (inactive) | 5.32% (inactive) | 93.8 | 99.1 | -6.05% (inactive) | 3.65% (inactive)
35 | Cc1cc(C)c(C#N)c(SCc2ccc(C#N)cc2)n1 | 44.7% (inactive) | 68.5% (inactive) | -7.06% (inactive) | 75.6 | 68.5 | -2.27% (inactive) | -2.86% (inactive)
36 | CCc1ncc(C(O)c2cccc(OC)c2OC)n1C (centres undefined) | 101% (inactive) | 98.7% (inactive) | 11.3% (inactive) | 87.3 | 98.7 | -3.68% (inactive) | 4.13% (inactive)
37 | O=C(COc1ccc(Cl)cc1)Nc1ncccn1 | 106% (inactive) | 107% (inactive) | 14.6% (inactive) | 92.6 | 107 | -1.05% (inactive) | 4.13% (inactive)
38 | CCc1nc(C)ccc1OCC(=O)O | 102% (inactive) | 93% (inactive) | -12.6% (inactive) | 106 | 93 | 4.8% (inactive) | 2.7% (inactive)
39 | COc1ccccc1-n1c(C)nnc1SCC(=O)Nc1cccc(C(C)=O)c1 | 101% (inactive) | 104% (inactive) | 6.48% (inactive) | 97 | 104 | -4.4% (inactive) | 17.9% (inactive)
40 | O=C(Cc1ccsc1-c1ccccc1)NO | 72.8% (inactive) | 1.73% (active) | 0.35% (inactive) | 1.39 | 1.73 | -3.82% (inactive) | 4.29% (inactive)
41 | COc1ccc(CCN2C(=O)C3C4C=CC(C4)C3C2=O)cc1OC (centres undefined) | 97.7% (inactive) | 99.8% (inactive) | 5.05% (inactive) | 94.8 | 99.8 | -6.71% (inactive) | -4.44% (inactive)
42 | O=C1c2ccccc2C(=O)N1CCCCN1CCN(CCCCN2C(=O)c3ccccc3C2=O)CC1 | 93% (inactive) | 97.5% (inactive) | 12.7% (inactive) | 84.8 | 97.5 | -7.33% (inactive) | 6.98% (inactive)

Source: PubChem BioAssay
